The results in this text go back to ChEMBL document CHEMBL3108698, “Targeting low-druggability bromodomains: fragment based screening and inhibitor design against the BAZ2B bromodomain” (J Med Chem, 2013).

In experiment [1] the target is Bromodomain adjacent to zinc finger domain protein 2B (Homo sapiens) (UniProt Q9UIF8). Description: Displacement of biotinylated H3Kac14 peptide from His6-tagged human BAZ2B expressed in Escherichia coli BL21(DE3) at 200 uM after 30 mins by AlphaLISA assay relative to control.
Sequence of Bromodomain adjacent to zinc finger domain protein 2B (Homo sapiens) (Q9UIF8 whole entry, the tested form may be a part): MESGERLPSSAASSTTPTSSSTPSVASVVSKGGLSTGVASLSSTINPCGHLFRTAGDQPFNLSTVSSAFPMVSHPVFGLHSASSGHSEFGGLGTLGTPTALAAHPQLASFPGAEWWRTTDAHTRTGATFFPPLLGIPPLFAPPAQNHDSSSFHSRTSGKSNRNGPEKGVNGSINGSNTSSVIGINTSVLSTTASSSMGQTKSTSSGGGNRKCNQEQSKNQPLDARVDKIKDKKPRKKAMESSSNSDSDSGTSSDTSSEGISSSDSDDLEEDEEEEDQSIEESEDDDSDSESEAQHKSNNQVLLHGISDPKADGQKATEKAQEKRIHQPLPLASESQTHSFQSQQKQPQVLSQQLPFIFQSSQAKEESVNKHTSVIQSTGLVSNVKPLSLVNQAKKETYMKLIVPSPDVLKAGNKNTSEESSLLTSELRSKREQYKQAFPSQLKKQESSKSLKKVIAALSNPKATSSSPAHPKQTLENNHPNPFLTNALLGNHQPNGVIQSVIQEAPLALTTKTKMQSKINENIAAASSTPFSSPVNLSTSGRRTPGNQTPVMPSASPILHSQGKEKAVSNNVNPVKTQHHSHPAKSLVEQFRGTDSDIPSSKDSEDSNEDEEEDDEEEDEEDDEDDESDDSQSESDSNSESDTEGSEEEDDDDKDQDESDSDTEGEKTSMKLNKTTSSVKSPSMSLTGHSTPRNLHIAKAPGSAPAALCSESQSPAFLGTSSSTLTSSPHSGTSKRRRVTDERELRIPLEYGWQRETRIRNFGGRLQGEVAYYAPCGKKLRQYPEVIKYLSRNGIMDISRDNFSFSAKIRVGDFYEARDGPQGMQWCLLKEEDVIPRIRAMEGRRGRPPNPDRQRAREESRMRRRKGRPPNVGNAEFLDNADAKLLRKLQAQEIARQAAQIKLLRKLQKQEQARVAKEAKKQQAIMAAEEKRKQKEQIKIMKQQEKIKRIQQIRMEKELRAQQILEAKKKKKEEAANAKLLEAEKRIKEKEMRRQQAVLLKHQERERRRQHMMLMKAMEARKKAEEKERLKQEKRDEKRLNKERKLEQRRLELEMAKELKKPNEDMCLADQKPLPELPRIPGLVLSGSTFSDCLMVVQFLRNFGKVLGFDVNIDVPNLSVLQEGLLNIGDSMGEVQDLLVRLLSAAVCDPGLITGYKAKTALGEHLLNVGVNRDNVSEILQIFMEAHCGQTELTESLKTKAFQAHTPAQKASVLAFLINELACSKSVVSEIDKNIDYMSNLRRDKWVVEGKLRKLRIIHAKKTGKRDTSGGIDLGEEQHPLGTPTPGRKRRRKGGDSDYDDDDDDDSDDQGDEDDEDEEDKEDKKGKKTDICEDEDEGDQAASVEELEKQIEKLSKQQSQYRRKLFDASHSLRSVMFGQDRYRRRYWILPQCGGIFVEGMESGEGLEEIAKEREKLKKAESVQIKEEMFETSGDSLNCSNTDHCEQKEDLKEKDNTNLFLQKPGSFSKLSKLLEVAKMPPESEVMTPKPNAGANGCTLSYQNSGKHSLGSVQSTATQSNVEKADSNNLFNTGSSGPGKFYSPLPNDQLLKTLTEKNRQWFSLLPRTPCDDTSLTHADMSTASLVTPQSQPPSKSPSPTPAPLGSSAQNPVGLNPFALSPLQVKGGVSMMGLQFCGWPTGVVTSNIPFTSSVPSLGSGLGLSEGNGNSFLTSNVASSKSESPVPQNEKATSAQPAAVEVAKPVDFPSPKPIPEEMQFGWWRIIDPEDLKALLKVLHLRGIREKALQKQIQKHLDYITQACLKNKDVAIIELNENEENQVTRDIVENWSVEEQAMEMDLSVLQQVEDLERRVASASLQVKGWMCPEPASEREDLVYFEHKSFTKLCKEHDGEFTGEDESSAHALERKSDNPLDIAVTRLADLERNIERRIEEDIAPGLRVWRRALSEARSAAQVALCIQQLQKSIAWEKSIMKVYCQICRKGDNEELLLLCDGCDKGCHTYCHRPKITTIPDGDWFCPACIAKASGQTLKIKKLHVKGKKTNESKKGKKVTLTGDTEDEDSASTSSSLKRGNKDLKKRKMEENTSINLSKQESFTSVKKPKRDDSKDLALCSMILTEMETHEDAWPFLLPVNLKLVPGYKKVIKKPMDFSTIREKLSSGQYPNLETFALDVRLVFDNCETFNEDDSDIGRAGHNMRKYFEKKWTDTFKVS
Experiment [2] deals with Bromodomain-containing protein 2 (Homo sapiens) (UniProt P25440). Description: Binding affinity to BRD2 bromodomain-2 (unknown origin) assessed as change in melting temperature at 100 uM by differential scanning fluorimetric analysis. Summed up:
(§1)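 SYPRO Orange (1:1000) thermal shift with 2 μM bromodomain and 100 μM compound (final), 0.1% DMSO final, in 10 mM HEPES, 500 mM NaCl, 5% glycerol, 0.5 mM TCEP. Tm taken as the minimum of the negative first derivative of the melt curve. Run in triplicate; averages reported.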

For experiment [3] the target is unchanged. In words: Binding affinity to BRD2 bromodomain-1 (unknown origin) assessed as change in melting temperature at 100 uM by differential scanning fluorimetric analysis. Summed up: as §1
Experiment [4] deals with CREB-binding protein (Homo sapiens) (UniProt Q92793). Description: Binding affinity to CREBBP (unknown origin) assessed as change in melting temperature at 100 uM by differential scanning fluorimetric analysis. Summed up:
as §1

Sequence of Bromodomain-containing protein 2 (Homo sapiens) (P25440 whole entry, looked up): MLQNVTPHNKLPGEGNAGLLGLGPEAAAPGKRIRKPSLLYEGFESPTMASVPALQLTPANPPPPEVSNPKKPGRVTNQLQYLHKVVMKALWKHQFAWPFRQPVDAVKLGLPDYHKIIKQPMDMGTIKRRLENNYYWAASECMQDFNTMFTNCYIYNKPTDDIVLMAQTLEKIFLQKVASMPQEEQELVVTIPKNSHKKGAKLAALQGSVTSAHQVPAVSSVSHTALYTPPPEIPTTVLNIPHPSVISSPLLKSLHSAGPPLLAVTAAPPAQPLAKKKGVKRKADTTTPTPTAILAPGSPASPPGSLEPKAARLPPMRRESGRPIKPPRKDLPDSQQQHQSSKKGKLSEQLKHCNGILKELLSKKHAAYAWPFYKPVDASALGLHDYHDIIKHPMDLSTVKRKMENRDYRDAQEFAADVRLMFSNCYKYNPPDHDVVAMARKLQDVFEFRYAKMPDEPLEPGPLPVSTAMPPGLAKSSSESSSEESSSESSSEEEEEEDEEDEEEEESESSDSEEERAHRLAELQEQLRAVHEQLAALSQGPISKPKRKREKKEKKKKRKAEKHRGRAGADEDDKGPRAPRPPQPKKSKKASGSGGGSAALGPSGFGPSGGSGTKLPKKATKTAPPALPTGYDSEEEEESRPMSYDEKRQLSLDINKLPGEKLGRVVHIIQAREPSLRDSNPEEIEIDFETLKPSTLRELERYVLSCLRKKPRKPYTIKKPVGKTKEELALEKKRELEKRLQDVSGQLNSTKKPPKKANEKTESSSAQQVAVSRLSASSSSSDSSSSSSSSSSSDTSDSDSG

In experiment [1], `CC(=O)N1CCc2[nH]c3c(O)ccc(Cl)c3c2C1` displayed an inhibition of 52%.
On the same count and under the same terms, under `CC(=O)N1CCc2[nH]c3ccc(Oc4ccccc4)cc3c2C1` stands 65%; under `CC(=O)N1CCc2c(c3cccc4c3n2C(=O)CN4C)C1`, 63%; under `CC(=O)N1CCc2c(c3cc(Br)ccc3n2C(=O)OC(C)(C)C)C1`, 38%.
In the case of `CNC(=O)N1CCc2[nH]c3ccc(Cl)cc3c2C1`, the ΔTm is -0.2 °C in experiment [2], -0.6 °C in experiment [3] and 2.1 °C in experiment [4].
Take `CC(=O)N1CCc2[nH]c3ccc(-c4cccnc4)cc3c2C1`: the inhibition in experiment [1] was found to be 55%.
The molecule `CC(=O)N1CCc2[nH]c3ccc(N(C)C(C)=O)cc3c2C1` displayed an inhibition in experiment [1] of 65%.
`CC(=O)N1CCc2c(c3cc(Br)ccc3n2S(=O)(=O)c2ccc(C)cc2)C1`: the inhibition in experiment [1] came to 60%.
Take `CC(=O)N1CCc2[nH]c3ccc(Br)cc3c2C1`: the ΔTm came to 3.5 °C in experiment [2], 7.3 °C in experiment [3] and 8.1 °C in experiment [4].
In experiment [1], `CC(=O)N1CCc2c(c3cccc4c3n2CCS4)C1` returned an inhibition of 70%.
The same measure, in the same setting: under `CC(=O)N1CCc2[nH]c3ccc(C(=O)O)cc3c2C1` stands 48%.

The inhibition is the share of the control response that was lost under treatment. Low readings indicate a weak effect, high ones a strong effect. As a reminder, the ΔTm is the change in melting temperature against a reference sample.
